Test results as given in ChEMBL document CHEMBL1127433, “N6-substituted adenosine receptor agonists. Synthesis and pharmacological activity as potent antinociceptive agents” (J Med Chem, 1994).
Active and inactive are the calls of the source. The calls are words filed in the database; no cut-off is given here.

Tests used:
Mus musculus [1] = experiment: Effective dose of compound for phenylbenzoquinone-Induced writhing in mice after peroral administration expressed as analgesic activity; Not dose dependent; format: functional; conditions: po
How it was run: (§1)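 Mice dosed orally (0.5 mL/20 g); 1 h later given 0.02% phenylbenzoquinone in hydroalcoholic solution ip (0.20-0.24 mL). Writhings and stretches counted from minute 5 to minute 10. Six animals per group. Inhibition taken against the control mean; ED50 (50% decrease) by linear regression.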

[2] = target: T1, Adenosine A2 receptor (Rattus norvegicus) (UniProt P29276+P30543); experiment: Percent displacement from adenosine A2 receptor at 10e-7 M in rat striatal membrane in vitro.; format: cell membranes; conditions: Striatum
[3] = target: T2, Adenosine receptor A1 (Rattus norvegicus) (UniProt P25099); experiment: Percent displacement from adenosine A1 receptor at 10e-5 M in rat brain membrane in vitro.; format: cell membranes
T2 sequence (whole entry): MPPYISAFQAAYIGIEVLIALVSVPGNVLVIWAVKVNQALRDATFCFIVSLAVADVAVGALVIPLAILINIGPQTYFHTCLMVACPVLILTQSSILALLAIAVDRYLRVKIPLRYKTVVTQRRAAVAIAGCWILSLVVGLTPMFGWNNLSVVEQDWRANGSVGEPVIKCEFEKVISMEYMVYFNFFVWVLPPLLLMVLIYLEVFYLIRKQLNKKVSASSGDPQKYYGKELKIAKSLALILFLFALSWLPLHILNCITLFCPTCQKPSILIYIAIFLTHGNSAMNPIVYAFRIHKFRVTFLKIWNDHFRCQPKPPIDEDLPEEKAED

[4] = target: T1, Adenosine A2 receptor (Rattus norvegicus); experiment: Percent displacement from adenosine A2 receptor at 10e-5 M in rat striatal membrane in vitro.; format: cell membranes
[5] = target: T2, Adenosine receptor A1 (Rattus norvegicus); experiment: Percent displacement from adenosine A1 receptor at 10e-7 M in rat brain membrane in vitro.; format: cell membranes
Adenosine receptor A1 [6] = target: T3, Adenosine receptor A1 (Rattus norvegicus, UniProt P25099); experiment: Binding affinity for adenosine A1 receptor in vitro using rat brain membranes.; format: cell membranes
T3 sequence (P25099 whole entry): T2 sequence (whole entry)
How it was run: (§2)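 Whole rat brain membranes, homogenized in 50 mM Tris-HCl pH 7.4 and spun at 1090g then 48000g, pretreated with adenosine deaminase 1 U/mL for 30 min. Nonspecific binding defined with 10 μM PIA. Separated by GF/B filtration and scintillation counted, in triplicate. IC50 from log-logit regression, Ki via Cheng-Prusoff, one experiment.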

Adenosine A2 receptor = Adenosine A2 receptor (Rattus norvegicus, UniProt P29276+P30543); experiment: Binding affinity for adenosine A2 receptor in vitro using rat striatal membrane.; format: cell membranes
How it was run: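 Rat striatal membranes in 50 mM Tris-HCl, 10 mM MgCl2, pH 7.7, adenosine deaminase treated (1 U/mL, 30 min). Incubated with [3H]NECA (4 nM, 50 μL) plus 0.11 μM cyclopentyladenosine and competitor for 60 min at 25 °C. Nonspecific binding defined with 5 μM NECA. GF/B filtration, scintillation counting, triplicate. IC50 from log-logit regression, Ki via Cheng-Prusoff, one experiment.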

Adenosine receptor A1 [7] = target: T3, Adenosine receptor A1; experiment: Binding affinity for adenosine A1 receptor in rat brain membrane; format: cell membranes
How it was run: as §2, with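 “U/mL for 30 min. Incubated with 2.5 nM [3H]PIA and competitor at 20 °C” for “U/mL”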

Mus musculus [8] = experiment: Effective dose for phenylbenzoquinone-induced writhing in mice after peroral administration expressed as analgesic activity.; format: functional; conditions: po; how it was run: as §1
Mus musculus [9] = experiment: Effective dose of compound for phenylbenzoquinone-Induced writhing in mice after peroral administration expressed as analgesic activity; Not calculated; format: functional; conditions: po; how it was run: as §1
Mus musculus [10] = experiment: Effective dose of compound for phenylbenzoquinone-Induced writhing in mice after peroral administration expressed as analgesic activity; Inactive; format: functional, organism-based; how it was run: as §1

Row | Displacement [2] [%] | Displacement [3] [%] | Displacement [4] [%] | Displacement [5] [%] | Ki (Adenosine receptor A1 [6]) [µM] | Ki (Adenosine A2 receptor) [µM] | Ki (Adenosine receptor A1 [7]) [µM] | SMILES | ED50 (Mus musculus [1]) [mg/kg] | ED50 (Mus musculus [8]) [mg/kg] | ED50 (Mus musculus [9]) [mg/kg] | ED50 (Mus musculus [10])
1 | 21 | 97 | 89 | 37 | 0.13 | 0.34 |  | Cc1ccc(Cn2cc(CCNc3ncnc4c3ncn4C3O[C@H](C(=O)NC4CC4)[C@@H](O)[C@H]3O)c3ccccc32)cc1 (stereo partly specified) | < 3 |  |  | 
2 | 8 | 82 | 76 | 13 |  |  |  | CSc1ccc2c(c1)c(CCNc1ncnc3c1ncn3C1O[C@H](C(=O)NC3CC3)[C@@H](O)[C@H]1O)cn2Cc1cc(C)ccc1C (stereo partly specified) | > 10 |  |  | 
3 | 24 | 100 | 81 | 52 | 0.14 | 1.4 |  | O=C(NC1CC1)[C@H]1OC(n2cnc3c(NCCc4cn(Cc5ccc(Cl)c(Cl)c5)c5ccccc45)ncnc32)[C@H](O)[C@@H]1O (stereo partly specified) | > 30 |  |  | 
4 | 13 | 96 | 83 | 29 | 0.16 | 0.82 |  | Cc1ccc(Cn2cc(CCNc3ncnc4c3ncn4C3O[C@H](C(=O)NC4CC4)[C@@H](O)[C@H]3O)c3ccccc32)cc1C (stereo partly specified) | > 30 |  |  | 
5 | 29 | 100 | 68 | 91 |  | 0.56 | 0.0079 | O=C(NC1CC1)[C@H]1O[C@@H](n2cnc3c(NCCc4c[nH]c5ccccc45)ncnc32)[C@H](O)[C@@H]1O |  | 34.9 |  | 
6 | 30 | 97 | 98 | 78 | 0.026 | 0.183 |  | O=C(NC1CC1)[C@H]1O[C@@H](n2cnc3c(NCCc4cn(Cc5cccnc5)c5ccccc45)ncnc32)[C@H](O)[C@@H]1O | > 30 |  |  | 
7 | 0 | 31 | 23 | 6 |  |  |  | Cc1ccc(C)c(Cn2c(-c3ccccc3)c(CCNc3ncnc4c3ncn4C3O[C@H](C(=O)NC4CC4)[C@@H](O)[C@H]3O)c3ccccc32)c1 (stereo partly specified) | > 30 |  |  | 
8 | 51 | 100 | 95 | 83 |  |  |  | CN(C)CCn1cc(CCNc2ncnc3c2ncn3C2O[C@H](C(=O)NC3CC3)[C@@H](O)[C@H]2O)c2ccccc21 (stereo partly specified) | > 60 |  |  | 
9 | 12 | 92 | 86 | 38 | 0.16 | 0.66 |  | CCNC(=O)[C@H]1OC(n2cnc3c(NCCc4cn(Cc5cc(C)ccc5C)c5ccccc45)ncnc32)[C@H](O)[C@@H]1O (stereo partly specified) | < 2 |  |  | 
10 | 25 | 97 | 87 | 45 | 0.067 | 0.19 |  | O=C(NC1CC1)[C@H]1OC(n2cnc3c(NCCc4cn(CC5CC5)c5ccccc45)ncnc32)[C@H](O)[C@@H]1O (stereo partly specified) | > 10 |  |  | 
11 | 30 | 100 | 95 | 67 | 0.05 | 0.25 |  | OC[C@H]1OC(n2cnc3c(NCCc4cn(Cc5ccccc5)c5ccccc45)ncnc32)[C@H](O)[C@@H]1O (stereo partly specified) | > 30 |  |  | 
12 | 46 | 100 | 99 | 63 | 0.029 | 0.182 |  | O=C(NC1CC1)[C@H]1O[C@@H](n2cnc3c(NCCc4cn(Cc5cccc([N+](=O)[O-])c5)c5ccccc45)ncnc32)[C@H](O)[C@@H]1O |  |  | < 10 | 
13 | 25 | 95 | 83 | 64 |  |  |  | C#CCn1cc(CCNc2ncnc3c2ncn3C2O[C@H](C(=O)NC3CC3)[C@@H](O)[C@H]2O)c2ccccc21 (stereo partly specified) | < 10 |  |  | 
14 | 23 | 96 | 92 | 40 |  |  |  | O=C(NC1CC1)[C@H]1OC(n2cnc3c(NCCc4cn(Cc5ccc(Br)cc5F)c5ccccc45)ncnc32)[C@H](O)[C@@H]1O (stereo partly specified) |  |  |  | inactive
15 | 0 | 90 | 36 | 13 | 0.89 | > 10 |  | COCCNC(=O)[C@H]1O[C@@H](n2cnc3c(NCCc4cn(Cc5ccc(Cl)cc5)c5ccccc45)ncnc32)[C@H](O)[C@@H]1O |  |  |  | inactive
16 | 23 | 100 | 79 | 49 |  |  |  | O=C(NC1CC1)[C@H]1OC(n2cnc3c(NCCc4cn(Cc5ccc(Cl)cc5)c5ccc(Cl)cc45)ncnc32)[C@H](O)[C@@H]1O (stereo partly specified) |  |  |  | inactive
17 | 0 | 79 | 50 | 5 |  |  |  | CC(C)(CO)NC(=O)[C@H]1OC(n2cnc3c(NCCc4cn(Cc5ccc(Cl)cc5)c5ccccc45)ncnc32)[C@H](O)[C@@H]1O (stereo partly specified) |  |  |  | inactive
18 | 59 | 100 | 97 | 71 | 0.011 | 0.14 |  | OC[C@H]1O[C@@H](n2cnc3c(NCCc4cn(Cc5ccc(Cl)cc5)c5ccccc45)ncnc32)[C@H](O)[C@@H]1O |  | 40.8 |  | 
19 | 44 | 99 | 96 | 90 | 0.0083 | 0.12 |  | O=C(NC1CC1)[C@H]1OC(n2cnc3c(NCCc4cn(CCN5CCCCC5)c5ccccc45)ncnc32)[C@H](O)[C@@H]1O (stereo partly specified) |  | 7.3 |  | 
20 | 8 | 93 | 76 | 20 |  | 1.4 | 0.37 | O=C(NC1CC1)[C@H]1O[C@@H](n2cnc3c(NCCc4cn(Cc5cccc6ccccc56)c5ccccc45)ncnc32)[C@H](O)[C@@H]1O |  | 2.4 |  | 
